In ChEMBL document CHEMBL1138656, “Design, synthesis, and evaluation of sugar amino acid based inhibitors of protein prenyl transferases PFT and PGGT-1” (J Med Chem, 2004):

Tests used:
[1] = molecular target: Geranylgeranyl transferase type I (Homo sapiens, UniProt P49354+P53609); test: Inhibition of [3H]GGPP incorporation by Protein Geranylgeranyl transferase type I; type: protein-complex assay
Method in brief: (§1)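 Cell-free prenyltransferase assay measuring inhibition of enzyme-catalysed incorporation of tritiated prenyl donor: [3H]FPP for PFT, the corresponding tritiated geranylgeranyl donor for PGGT-1. The buffer was Tris, pH 7.4, with dithiothreitol, which removes the cysteine S-tert-butyl group. Each determination used five compound concentrations. The IC50 came from a fitted concentration–inhibition curve and is the mean of three determinations.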

[2] = molecular target: Protein farnesyltransferase (Homo sapiens, UniProt P49354+P49356); test: Inhibition of [3H]FPP incorporation by Protein Farnesyltransferase; type: protein-complex assay; method in brief: as §1

SMILES | IC50 [1] [µM] | IC50 [2] [µM]
C[S+]([O-])CC[C@H](NC(=O)[C@H]1O[C@@H](CNC(=O)[C@@H](N)CSSC(C)(C)C)CC[C@@H]1OCc1ccccc1)C(=O)O (some centres undefined) | > 1000 | 2.2
CC[C@H](C)[C@H](NC(=O)[C@@H](NC(=O)[C@@H](N)CS)C(C)C)C(=O)N[C@@H](CCSC)C(=O)O |  | 0.42
CSCC[C@H](NC(=O)[C@H]1O[C@H](CNC(=O)[C@@H](N)CSSC(C)(C)C)CC[C@@H]1OCc1ccccc1)C(=O)O | 48 | 42
CSCC[C@H](NC(=O)[C@H]1O[C@@H](CNC(=O)[C@@H](N)CSSC(C)(C)C)CC[C@@H]1OCc1ccccc1)C(=O)O | > 1000 | 0.25
C[S+]([O-])CC[C@H](NC(=O)[C@H]1O[C@H](CNC(=O)[C@@H](N)CSSC(C)(C)C)CC[C@@H]1OCc1ccccc1)C(=O)O (some centres undefined) | 521 | 91

The next lines start with the values.

IC50 [1] [µM] | IC50 [2] [µM] | SMILES
311 | ~1000 | C=C(N[C@@H](CCSC)C(=O)O)[C@H]1O[C@H](CNC(=O)[C@@H](N)CSSC(C)(C)C)CC[C@@H]1OCc1ccccc1
14 | 57 | CC(C)C[C@H](NC(=O)[C@H]1O[C@@H](CNC(=O)[C@@H](N)CSSC(C)(C)C)CC[C@@H]1OCc1ccccc1)C(=O)O
500 | > 1000 | C=C(N[C@@H](CCSC)C(=O)O)[C@H]1O[C@@H](CNC(=O)[C@@H](N)CSSC(C)(C)C)CC[C@@H]1OCc1ccccc1
261 | > 1000 | C=C(N[C@@H](CC(C)C)C(=O)O)[C@H]1O[C@@H](CNC(=O)[C@@H](N)CSSC(C)(C)C)CCC1O (some centres undefined)
206 | 321 | CC(C)C[C@H](NC(=O)[C@H]1O[C@H](CNC(=O)[C@@H](N)CSSC(C)(C)C)CC[C@@H]1OCc1ccccc1)C(=O)O
